The subject of series [1] is Plasmodium falciparum. In words: Antiplasmodial activity against Plasmodium falciparum 3D7 ring stage cells assessed as reduction parasitemia by Malstat assay. It counts as functional, organism-based. Conditions: Plasmodium falciparum, 3D7; read-out: IC50.
The subject of series [2] is Plasmodium falciparum. In words: Antiplasmodial activity against drug resistant Plasmodium falciparum Dd2 ring stage cells assessed as reduction parasitemia by Malstat assay. It counts as functional, organism-based.
Series [3] relates to Human immunodeficiency virus 1. The series can be described thus: Antiviral activity against VSV-G pseudotyped HIV1 lentiviral particles infected in human HeLa cells incubated for 48 hrs by spectrofluorometry. It counts as functional, organism-based. Conditions: Human immunodeficiency virus 1, HeLa, 48 h; read-out: IC50.
Series [4] can be described thus: Selectivity index, ratio of CC50 for human HeLa cells to IC50 for Plasmodium falciparum 3D7 ring stage cells. It counts as functional. Put shortly: (§1)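 Ratio of HeLa MTT CC50 to Malstat IC50 against the stated P. falciparum strain (ring-stage, triplicate, 1% parasitemia).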
The next series concerns HeLa. In words: Cytotoxicity against human HeLa cells by MTT assay. It counts as cell-based. Put shortly: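 MTT reduction assay on HeLa cells (DMEM, 10% heat-inactivated FCS) with serial dilutions; CC50 taken as concentration giving 50% growth inhibition, ± SEM.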
A general note: Tetrazolium assays rely on reduction of a dye to a coloured formazan, in cell work by metabolically active cells.

The nature of series [5]: Selectivity index, ratio of CC50 for human HeLa cells to IC50 for Plasmodium falciparum Dd2 ring stage cells. It counts as functional. Put shortly:
as §1

A short description of series [6]: Selectivity index, ratio of CC50 for human HeLa cells to IC50 for VSV-G pseudotyped HIV1 lentiviral particles. It counts as functional. Put shortly: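 Ratio of HeLa MTT CC50 to IC50 in the 48 h VSV-G-pseudotyped HIV-1 reporter assay in HeLa cells.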
For series [7], the system named is Human immunodeficiency virus 1. In words: Antiviral activity against HIV1 NL43 infected din human MT4 cells pre-incubated in presence of compound for 48 hrs followed by TZM cells infection with compound treated virus supernatant by X-gal staining based microscopy. It counts as functional, organism-based. The following applies: Human immunodeficiency virus 1, NL43, TZM. Put shortly: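 MT4 co-culture with NL43 HIV-1 preincubated 4 h at 37 °C, then compounds in DMSO added at six concentrations for 48 h; cell-free supernatant used to infect TZM cells in triplicate; after 2 days cells fixed (acetone/ethanol), X-Gal stained 2–4 h, blue cells counted; uninfected and untreated-infected wells set as 100% and 0% activity.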

Series [8] relates to Plasmodium falciparum. In words: Antiplasmodial activity against Plasmodium falciparum NF54 assessed as reduction in stage IV and V gametocyte formation at IC50 level incubated for 48 hrs measured 7 days post compound wash by Giemsa staining. It counts as functional, organism-based.
The subject of another series is Mus musculus. In words: Toxicity in Plasmodium […] N infected in C57/BL6 mouse assessed as parasitemia at 20 mg/kg, po dosed 30 mins post parasite infection and same dose repeated on days 1, 2 and 3 post infection measured on parasitemia day 2 to 7. It counts as organism-based. More on the design: dose 20 mg/kg, route oral. Conditions: in vivo, 0.5 h. Put shortly:
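Infected mice dosed orally at 20 mg/kg on days 0–3 (first dose 30 min after intraperitoneal infection); death of treated infected mice before day 6 counted as toxic death; parasitemia followed on Giemsa smears to day 7.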

Series [9] in a line: Cmax in C57/BL6 mouse plasma at 20 mg/kg, po dissolved in Pheroid formulation. Set-up: dose 20 mg/kg, route oral. It counts as ADME, organism-based. Put shortly: (§2)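 Male C57/BL6 mice given 20 mg/kg by oral gavage (200 µl) in 10% DMSO (resuspended precipitate) or Pheroid vesicles; tail blood at 30–480 min (DMSO) or 10–420 min (Pheroid), plasma separated; parent, AZT and DHA quantified by LC–MS/MS after acetonitrile extraction with deoxythymidine internal standard, calibration in plasma.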

Series [10] is described as follows: Drug metabolism in C57/BL6 mouse liver microsomes measured after 15 mins. It counts as ADME, Microsome. Conditions: read-out: Drug metabolism. Put shortly:
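Compound at 1 µM final incubated at 37 °C with mouse liver microsomes (0.2 mg/ml protein) in phosphate buffer pH 7.4; started with 1 mM NADPH; aliquots at 0, 15, 30, 45 min quenched in cold acetonitrile; parent remaining (% of time zero) and released AZT/DHA measured by LC–MS/MS.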
For orientation: Liver microsomes are a subcellular fraction often used to study metabolism.

Series [11] relates to Plasma. The series can be described thus: Drug metabolism in C57/BL6 mouse plasma assessed as azidothymidine level at 20 mg/kg, po dissolved in 10% DMSO. It counts as ADME, organism-based. More on the design: dose 20 mg/kg, route oral. The following applies: in vivo. Put shortly:
as §2

Series [12] deals with Plasma. The series can be described thus: Drug metabolism in C57/BL6 mouse plasma assessed as azidothymidine level at 20 mg/kg, po dissolved in Pheroid formulation. It counts as ADME, organism-based. Conditions: in vivo. Set-up: dose 20 mg/kg, route oral. Put shortly:
as §2

Series [13] relates to Plasma. In words: Drug metabolism in C57/BL6 mouse plasma assessed as dihydroartemisinin level at 20 mg/kg, po dissolved in 10% DMSO. It counts as ADME, organism-based. Set-up: dose 20 mg/kg, route oral. Conditions: in vivo. Put shortly:
as §2

Series [14] has as its system Plasma. The series can be described thus: Drug metabolism in C57/BL6 mouse plasma assessed as dihydroartemisinin level at 20 mg/kg, po dissolved in Pheroid formulation. It counts as ADME, organism-based. Set-up: dose 20 mg/kg, route oral. Conditions: in vivo. Put shortly:
as §2

The test system of series [15] is Blood. The series can be described thus: Drug metabolism in C57/BL6 mouse blood assessed as azidothymidine level at 20 mg/kg, po dissolved in 10% DMSO. It counts as ADME, organism-based. More on the design: dose 20 mg/kg, route oral. The following applies: in vivo. Put shortly: as §2
Series [16] has as its system Blood. In words: Drug metabolism in C57/BL6 mouse blood assessed as azidothymidine level at 20 mg/kg, po dissolved in Pheroid formulation. It counts as ADME, organism-based. More on the design: dose 20 mg/kg, route oral. Conditions: in vivo. Put shortly:
as §2

For series [17], the system named is Blood. In words: Drug metabolism in C57/BL6 mouse blood assessed as dihydroartemisinin level at 20 mg/kg, po dissolved in 10% DMSO. It counts as ADME, organism-based. Set-up: dose 20 mg/kg, route oral. Conditions: in vivo. Put shortly: as §2
Series [18] relates to Blood. In words: Drug metabolism in C57/BL6 mouse blood assessed as dihydroartemisinin level at 20 mg/kg, po dissolved in Pheroid formulation. It counts as ADME, organism-based. Set-up: dose 20 mg/kg, route oral. The following applies: in vivo. Put shortly:
as §2

A short description of series [19]: Prodrug release in buffer assessed as azidothymidine level. It counts as physicochemical.
Series [20] can be described thus: Prodrug release in buffer assessed as dihydroartemisinin level. It counts as physicochemical.

Active and inactive are the calls of the source. The calls are words filed in the database; no cut-off is given here. A value given as a limit tells only on which side of the number the result lay.

The term IC50 denotes the midpoint of a concentration-inhibition curve. The Cmax is the maximum level reached in the sampled fluid or tissue. As to `Cc1cn([C@H]2C[C@H](N=[N+]=[N-])[C@@H](CO[C@H]3O[C@@H]4O[C@@]5(C)CC[C@H]6[C@H](C)CC[C@@H]([C@H]3C)[C@@]46OO5)O2)c(=O)[nH]c1=O`, the IC50 with Plasmodium falciparum [1] was 30 nM; in the series with Plasmodium falciparum [2], 10 nM; in series [3] it was 2860 nM; with HeLa, greater than 100000 nM; in [7], 486 nM. Also, the “Ratio CC50/IC50” value is reported as greater than 3333.3 in series [4], greater than 10000 in [5] and greater than 35 in [6]. Besides, the inhibition result in the series with Plasmodium falciparum [8] is “Active”. In addition, in the series on Mus musculus, the Activity entry was “Non-toxic”. This compound also yielded a Cmax in series [9] of 40 ng/mL. Moreover, the metabolised at 0.25 h in [10] was greater than 90%. In addition, the Drug metabolism result in the series on Plasma [11] was “Not Active”; with Plasma [12] it was “Active”; with Plasma [13] it was “Active”; in the series on Plasma [14] it was “Active”; in the series on Blood [15], “Active”; in the series with Blood [16] it was “Active”. The Drug metabolism entry in the series with Blood [17] was “Not Active”; in the series on Blood [18], “Not Active”; in series [19] it was “Active”; in series [20], “Not Active”.

The record behind these values is ChEMBL document CHEMBL2069294, “Synthesis and evaluation of hybrid drugs for a potential HIV/AIDS-malaria combination therapy” (Bioorg Med Chem, 2012).
